Results as given in ChEMBL document CHEMBL4390663, “Cationic biaryl 1,2,3-triazolyl peptidomimetic amphiphiles: synthesis, antibacterial evaluation and preliminary mechanism of action studies” (Eur J Med Chem, 2019).

How the values were obtained:
Clostridioides difficile [1] = test: Antibacterial activity against Clostridium difficile NSW132 RT027 incubated for 48 hrs by CLSI method; assay type: functional; details: NSW132 RT027, 48 h
How it was run: (§1)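 Broth microdilution per CLSI anaerobe method in pre-reduced (2-4 h) Brucella broth with haemin and vitamin K, 35 °C anaerobically for 48 h. Compounds from 5 mg/mL DMSO stocks, twofold dilutions in water mixed with double-strength broth; final 0.25–128 μg/mL. […] Triplicate; modal MIC read visually as lowest concentration inhibiting growth.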

Escherichia coli = test: Antibacterial activity against Escherichia coli ATCC 25922 incubated for 18 hrs by CLSI method; assay type: functional; details: ATCC 25922, 18 h
How it was run: (§2)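 Screen run by CO-ADD: mid-log cultures in cation-adjusted MHB, 5 × 10^5 CFU/mL, compounds at up to 32 μg/mL in 1:2 serial dilutions (8 steps), final DMSO ≤0.5%, duplicate. 37 °C for 18 h without shaking; OD600 read against media-only and untreated-bacteria references. MIC = lowest concentration giving ≥80% inhibition; colistin standard.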

Klebsiella pneumoniae = test: Antibacterial activity against Klebsiella pneumoniae 700603 incubated for 18 hrs by CLSI method; assay type: functional; details: Klebsiella pneumoniae, 700603, 18 h; how it was run: as §2
Clostridioides difficile [2] = test: Antibacterial activity against Clostridium difficile ATCC 700057 incubated for 48 hrs by CLSI method; assay type: functional; details: ATCC 700057, 48 h; how it was run: as §1
Pseudomonas aeruginosa = test: Antimicrobial activity against Pseudomonas aeruginosa ATCC 27853 incubated for 18 hrs by CLSI method; assay type: functional; details: ATCC 27853, 18 h; how it was run: as §2
Staphylococcus aureus [3] = test: Antimicrobial activity against Staphylococcus aureus ATCC 43300 incubated for 18 hrs by CLSI method; assay type: functional; details: ATCC 43300, 18 h
Streptococcus pneumoniae = test: Antibacterial activity against Streptococcus pneumoniae ATCC 49619 incubated for 24 hrs by CLSI method; assay type: functional; details: ATCC 49619, 24 h
How it was run: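 CLSI broth microdilution in MHB with 2.5% lysed horse blood, 5% CO2, 35 °C, 24 h. Compounds from 5 mg/mL DMSO stocks diluted in water plus double-strength broth; final 0.25–128 μg/mL. […] Triplicate; modal MIC read visually as lowest growth-inhibiting concentration.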

[4] = Haemolytic activity in sheep erythrocytes at 50 ug/ml incubated for 2 hrs under shaking condition relative to control; assay type: ADME, cell-based, Ovis aries, Erythrocyte; details: read-out: Activity
How it was run: (§3)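 Compounds in PBS mixed with washed sheep erythrocytes (2% final) at 5 or 50 μg/mL, rocked 2 h at 37 °C, centrifuged; supernatant absorbance at 540 nm. PBS-only value subtracted, then expressed relative to water lysis (100%). Triplicate, means reported.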

Staphylococcus aureus [5] = test: Antimicrobial activity against Staphylococcus aureus ATCC 29213 incubated for 24 hrs by CLSI method; assay type: functional; details: ATCC 29213, 24 h
How it was run: (§4)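 Broth microdilution per CLSI aerobic guidance in Mueller Hinton broth, ambient air, 35 °C for 24 h. DMSO stocks were diluted in water, then serially diluted with double-strength broth inoculum added, for final 0.25–128 μg/mL. […] MIC was read visually as the lowest concentration inhibiting growth; the modal value of triplicates was recorded.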

Staphylococcus aureus [6] = test: Antibacterial activity against methicillin-resistant Staphylococcus aureus NCTC 10442 incubated for 24 hrs by CLSI method; assay type: functional; details: NCTC 10442, 24 h; how it was run: as §4
Enterococcus faecalis = test: Antibacterial activity against Enterococcus faecalis ATCC 29212 incubated for 24 hrs by CLSI method; assay type: functional; details: ATCC 29212, 24 h
Acinetobacter baumannii = test: Antimicrobial activity against Acinetobacter baumannii ATCC 19606 incubated for 18 hrs by CLSI method; assay type: functional; details: ATCC 19606 = CIP 70.34 = JCM 6841, 18 h; how it was run: as §2
[7] = Cytotoxicity against human HEK293 cells assessed as reduction in cell growth incubated for 20 hrs by resazurin dye-based fluorometric assay
How it was run: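 HEK293 cells, 5000 per well in DMEM + 10% FBS, exposed to compounds (top 32 μg/mL, 1:2 serial dilution ×8, ≤0.5% DMSO, duplicate) for 20 h at 37 °C, 5% CO2. Resazurin added (2.3 μg/mL final), 3 h further; fluorescence ex 560/em 590 nm. CC50 from sigmoidal dose-response fit against log concentration; tamoxifen standard.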

[8] = Haemolytic activity in sheep erythrocytes at 5 ug/ml incubated for 2 hrs under shaking condition relative to control; assay type: ADME, cell-based, Ovis aries, Erythrocyte; details: read-out: Activity; how it was run: as §3

Structure (SMILES)	MIC (Clostridioides difficile [1])	MIC (Escherichia coli)	MIC (Klebsiella pneumoniae)	MIC (Clostridioides difficile [2])	MIC (Pseudomonas aeruginosa)	MIC (Staphylococcus aureus [3])	MIC (Streptococcus pneumoniae)	hemolysis at 2 h, 50 ug/ml [4]	MIC (Staphylococcus aureus [5])	MIC (Staphylococcus aureus [6])	MIC (Enterococcus faecalis)	MIC (Acinetobacter baumannii)	CC50 at 20 h [7]	hemolysis at 2 h, 5 ug/ml [8]
CC(C)CCOc1ccc2ccccc2c1-c1c(OCc2cn(C[C@@H](CCCNC(=N)N)NC(=O)Cc3ccccc3)nn2)ccc2ccccc12.Cl	64 µg/mL	> 32 µg/mL	> 32 µg/mL	64 µg/mL	> 32 µg/mL	4 µg/mL	8 µg/mL	87.4%	4 µg/mL	4 µg/mL	8 µg/mL	> 32 µg/mL	16.5 µg/mL	1%
CC(C)CCOc1ccccc1-c1ccccc1OCc1cn(C[C@@H](CCCNC(=N)N)NC(=O)OCc2ccccc2)nn1.Cl	32 µg/mL	> 32 µg/mL	> 32 µg/mL	32 µg/mL	> 32 µg/mL	8 µg/mL	16 µg/mL	89.1%	4 µg/mL	4 µg/mL	8 µg/mL	> 32 µg/mL	> 32 µg/mL	0.7%
CC(C)CCOc1ccc2ccccc2c1-c1c(OCc2cn(C[C@@H](CCCNC(=N)N)NC(=O)CCc3ccccc3)nn2)ccc2ccccc12.Cl	16 µg/mL	> 32 µg/mL	> 32 µg/mL	16 µg/mL	> 32 µg/mL	4 µg/mL	8 µg/mL	–	4 µg/mL	4 µg/mL	8 µg/mL	> 32 µg/mL	15.9 µg/mL	–
CC(C)CCOc1ccccc1-c1ccccc1OCc1cn(C[C@@H](CCCNC(=N)N)NC(=O)[C@@H](CCCCN)N=[N+]=[N-])nn1.Cl.Cl	32 µg/mL	16 µg/mL	32 µg/mL	64 µg/mL	32 µg/mL	8 µg/mL	8 µg/mL	–	16 µg/mL	16 µg/mL	16 µg/mL	16 µg/mL	> 32 µg/mL	–
CC(C)CCOc1ccccc1-c1ccccc1OCc1cn(C[C@@H](CCCCN)NC(=O)OCc2ccccc2)nn1.Cl	32 µg/mL	32 µg/mL	> 32 µg/mL	8 µg/mL	32 µg/mL	16 µg/mL	32 µg/mL	–	16 µg/mL	16 µg/mL	16 µg/mL	32 µg/mL	4.7 µg/mL	–
CC(C)CCOc1ccccc1-c1ccccc1OCc1cn(C[C@@H](CCCCN)NC(=O)[C@@H](CCCNC(=N)N)NC(=O)Cc2ccccc2)nn1.Cl.Cl	16 µg/mL	16 µg/mL	32 µg/mL	16 µg/mL	32 µg/mL	4 µg/mL	8 µg/mL	17.5%	8 µg/mL	8 µg/mL	8 µg/mL	32 µg/mL	32 µg/mL	0.6%
CC(C)CCOc1ccccc1-c1ccccc1OCc1cn(C[C@@H](CCCNC(=N)N)NC(=O)[C@@H](CCCCN)n2cc(Cc3ccccc3)nn2)nn1.Cl.Cl	64 µg/mL	8 µg/mL	32 µg/mL	64 µg/mL	16 µg/mL	4 µg/mL	4 µg/mL	–	4 µg/mL	4 µg/mL	8 µg/mL	16 µg/mL	17.8 µg/mL	–
CC(C)CCOc1ccc2ccccc2c1-c1c(OCc2cn(C[C@@H](CCCCN)NC(=O)Cc3ccccc3)nn2)ccc2ccccc12.Cl	32 µg/mL	> 32 µg/mL	> 32 µg/mL	16 µg/mL	> 32 µg/mL	8 µg/mL	32 µg/mL	–	8 µg/mL	8 µg/mL	8 µg/mL	> 32 µg/mL	8.6 µg/mL	–
CC(C)CCOc1ccccc1-c1ccccc1OCc1cn(C[C@@H](CCCCN)NC(=O)[C@@H](CCCNC(=N)N)n2cc(C3CCCCC3)nn2)nn1.Cl.Cl	8 µg/mL	8 µg/mL	16 µg/mL	4 µg/mL	8 µg/mL	4 µg/mL	4 µg/mL	22.9%	8 µg/mL	4 µg/mL	8 µg/mL	16 µg/mL	14.2 µg/mL	1.9%
CC(C)CCOc1ccccc1-c1ccccc1OCc1cn(C[C@@H](CCCCN)NC(=O)Cc2ccccc2)nn1.Cl	32 µg/mL	> 32 µg/mL	> 32 µg/mL	32 µg/mL	32 µg/mL	16 µg/mL	8 µg/mL	–	8 µg/mL	8 µg/mL	8 µg/mL	32 µg/mL	14.2 µg/mL	–
CC(C)CCOc1ccc2ccccc2c1-c1c(OCc2cn(C[C@@H](CCCCN)NC(=O)[C@@H](CCCNC(=N)N)n3cc(CC4CCCCC4)nn3)nn2)ccc2ccccc12.Cl.Cl	16 µg/mL	32 µg/mL	> 32 µg/mL	8 µg/mL	32 µg/mL	2 µg/mL	4 µg/mL	88.8%	4 µg/mL	4 µg/mL	4 µg/mL	16 µg/mL	> 32 µg/mL	1.6%
CC(C)CCOc1ccccc1-c1ccccc1OCc1cn(C[C@@H](CCCNC(=N)N)NC(=O)Cc2ccccc2)nn1.Cl	16 µg/mL	> 32 µg/mL	> 32 µg/mL	64 µg/mL	> 32 µg/mL	16 µg/mL	16 µg/mL	–	16 µg/mL	16 µg/mL	16 µg/mL	> 32 µg/mL	29 µg/mL	–
CC(C)CCOc1ccccc1-c1ccccc1OCc1cn(C[C@@H](CCCNC(=N)N)NC(=O)[C@@H](CCCCN)n2cc(CCc3ccccc3)nn2)nn1.Cl.Cl	16 µg/mL	4 µg/mL	16 µg/mL	16 µg/mL	8 µg/mL	2 µg/mL	4 µg/mL	28.8%	4 µg/mL	4 µg/mL	8 µg/mL	16 µg/mL	17.4 µg/mL	1.7%
CC(C)CCOc1ccc2ccccc2c1-c1c(OCc2cn(C[C@@H](CCCCN)NC(=O)[C@@H](CCCNC(=N)N)NC(=O)Cc3ccccc3)nn2)ccc2ccccc12.Cl.Cl	16 µg/mL	8 µg/mL	32 µg/mL	8 µg/mL	16 µg/mL	2 µg/mL	4 µg/mL	–	2 µg/mL	4 µg/mL	4 µg/mL	32 µg/mL	12.1 µg/mL	–
CC(C)CCOc1ccccc1-c1ccccc1OCc1cn(C[C@@H](CCCCN)NC(=O)[C@@H](CCCNC(=N)N)NC(=O)OCC2c3ccccc3-c3ccccc32)nn1.Cl.Cl	32 µg/mL	> 32 µg/mL	> 32 µg/mL	32 µg/mL	> 32 µg/mL	4 µg/mL	4 µg/mL	–	4 µg/mL	4 µg/mL	4 µg/mL	> 32 µg/mL	> 32 µg/mL	–
